# Measured values reported in ChEMBL document CHEMBL5058577, “EUbOPEN Chemogenomics Library 2 (Multiplex)” (2022).
# System: U2OS
# Test: Multiplex assay against U2OS
# Format: toxicity, cell-based
# Conditions: human
# Outline: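 On a CQ1 microscope at 37°C and 5% CO2, live cells were imaged after compound addition. They had been stained at seeding with Hoechst33342, BioTracker Green Microtubule Cytoskeleton Dye, MitoTracker Red and Annexin V Alexa Fluor 680. CellPathfinder machine-learning gating assigned cells to Hoechst high-intensity objects or normal cells, normal cells to healthy, pyknosed or fragmented nuclei, and pyknosed cells to mitotic or apoptotic. Tubulin, mitochondrial-mass and membrane-permeability phenotypes are per cents of healthy-nucleus cells.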
# [1] = 12 h, 1 µM, compound concentration 1 uM, replicate 1
# [2] = 12 h, 1 µM, compound concentration 1 uM, replicate 2
# [3] = 12 h, 10 µM, compound concentration 10 uM, replicate 1
# [4] = 12 h, 10 µM, compound concentration 10 uM, replicate 2
# [5] = 24 h, 1 µM, compound concentration 1 uM, replicate 1
# [6] = 24 h, 1 µM, compound concentration 1 uM, replicate 2
# [7] = 24 h, 10 µM, compound concentration 10 uM, replicate 1
# [8] = 24 h, 10 µM, compound concentration 10 uM, replicate 2
# [9] = 48 h, 1 µM, compound concentration 1 uM, replicate 1
# [10] = 48 h, 1 µM, compound concentration 1 uM, replicate 2
# [11] = 48 h, 10 µM, compound concentration 10 uM, replicate 1
# [12] = 48 h, 10 µM, compound concentration 10 uM, replicate 2
structure (smiles),measurement,setting,value
O=c1nc2[nH]c3ccccc3nc-2c(=O)[nH]1 [ALLOXAZINE],Population Apoptotic (%),[1],70%
same,Population Fragmented Nuclei (%),[1],25%
same,Population Healthy Nuclei (%),[1],61%
same,Population Hoechst High Intensity Objects (%),[1],2%
same,Population Membrane Permeable-Phenotype (%),[1],5%
same,Population Mitochondria Different-Phenotype (%),[1],0%
same,Population Mitotic Cells (%),[1],29%
same,Population Normal (%),[1],97%
same,Population Pyknosed Nuclei (%),[1],12%
same,Population Tubulin-Different-Phenotype (%),[1],3%
same,Total Cell Count,[1],195
same,Population Apoptotic (%),[2],75%
same,Population Fragmented Nuclei (%),[2],15%
same,Population Healthy Nuclei (%),[2],74%
same,Population Mitochondria Different-Phenotype (%),[2],5%
same,Population Mitotic Cells (%),[2],25%
same,Population Pyknosed Nuclei (%),[2],10%
same,Total Cell Count,[2],122
same,Population Apoptotic (%),[3],86%
same,Population Fragmented Nuclei (%),[3],33%
same,Population Healthy Nuclei (%),[3],59%
same,Population Hoechst High Intensity Objects (%),[3],0%
same,Population Membrane Permeable-Phenotype (%),[3],7%
same,Population Mitochondria Different-Phenotype (%),[3],0%
same,Population Mitotic Cells (%),[3],13%
same,Population Normal (%),[3],99%
same,Population Pyknosed Nuclei (%),[3],7%
same,Population Tubulin-Different-Phenotype (%),[3],1%
same,Total Cell Count,[3],212
same,Population Apoptotic (%),[4],88%
same,Population Fragmented Nuclei (%),[4],13%
same,Population Healthy Nuclei (%),[4],78%
same,Population Hoechst High Intensity Objects (%),[4],1%
same,Population Mitochondria Different-Phenotype (%),[4],5%
same,Population Mitotic Cells (%),[4],11%
same,Population Normal (%),[4],98%
same,Population Tubulin-Different-Phenotype (%),[4],3%
same,Total Cell Count,[4],119
same,Population Apoptotic (%),[5],73%
same,Population Fragmented Nuclei (%),[5],24%
same,Population Healthy Nuclei (%),[5],66%
same,Population Hoechst High Intensity Objects (%),[5],1%
same,Population Membrane Permeable-Phenotype (%),[5],4%
same,Population Mitochondria Different-Phenotype (%),[5],1%
same,Population Mitotic Cells (%),[5],26%
same,Population Normal (%),[5],98%
same,Population Pyknosed Nuclei (%),[5],8%
same,Population Tubulin-Different-Phenotype (%),[5],2%
same,Total Cell Count,[5],261
same,Population Apoptotic (%),[6],57%
same,Population Fragmented Nuclei (%),[6],16%
same,Population Healthy Nuclei (%),[6],74%
same,Population Hoechst High Intensity Objects (%),[6],2%
same,Population Membrane Permeable-Phenotype (%),[6],5%
same,Population Mitochondria Different-Phenotype (%),[6],5%
same,Population Mitotic Cells (%),[6],42%
same,Population Normal (%),[6],97%
same,Population Pyknosed Nuclei (%),[6],9%
same,Total Cell Count,[6],146
same,Population Apoptotic (%),[7],78%
same,Population Fragmented Nuclei (%),[7],30%
same,Population Healthy Nuclei (%),[7],61%
same,Population Hoechst High Intensity Objects (%),[7],0%
same,Population Membrane Permeable-Phenotype (%),[7],8%
same,Population Mitochondria Different-Phenotype (%),[7],2%
same,Population Mitotic Cells (%),[7],21%
same,Population Normal (%),[7],99%
same,Population Pyknosed Nuclei (%),[7],8%
same,Population Tubulin-Different-Phenotype (%),[7],2%
same,Total Cell Count,[7],237
same,Population Apoptotic (%),[8],75%
same,Population Fragmented Nuclei (%),[8],16%
same,Population Healthy Nuclei (%),[8],80%
same,Population Hoechst High Intensity Objects (%),[8],2%
same,Population Membrane Permeable-Phenotype (%),[8],5%
same,Population Mitochondria Different-Phenotype (%),[8],4%
same,Population Mitotic Cells (%),[8],25%
same,Population Normal (%),[8],97%
same,Population Pyknosed Nuclei (%),[8],2%
same,Population Tubulin-Different-Phenotype (%),[8],3%
same,Total Cell Count,[8],148
same,Population Apoptotic (%),[9],84%
same,Population Fragmented Nuclei (%),[9],19%
same,Population Healthy Nuclei (%),[9],71%
same,Population Hoechst High Intensity Objects (%),[9],1%
same,Population Membrane Permeable-Phenotype (%),[9],1%
same,Population Mitochondria Different-Phenotype (%),[9],1%
same,Population Mitotic Cells (%),[9],15%
same,Population Normal (%),[9],98%
same,Population Pyknosed Nuclei (%),[9],9%
same,Population Tubulin-Different-Phenotype (%),[9],1%
same,Total Cell Count,[9],362
same,Population Apoptotic (%),[10],76%
same,Population Fragmented Nuclei (%),[10],18%
same,Population Healthy Nuclei (%),[10],72%
same,Population Hoechst High Intensity Objects (%),[10],6%
same,Population Membrane Permeable-Phenotype (%),[10],4%
same,Population Mitochondria Different-Phenotype (%),[10],2%
same,Population Mitotic Cells (%),[10],23%
same,Population Normal (%),[10],93%
same,Population Pyknosed Nuclei (%),[10],8%
same,Population Tubulin-Different-Phenotype (%),[10],2%
same,Total Cell Count,[10],207
same,Population Apoptotic (%),[11],90%
same,Population Fragmented Nuclei (%),[11],26%
same,Population Healthy Nuclei (%),[11],66%
same,Population Hoechst High Intensity Objects (%),[11],1%
same,Population Membrane Permeable-Phenotype (%),[11],5%
same,Population Mitochondria Different-Phenotype (%),[11],1%
same,Population Mitotic Cells (%),[11],9%
same,Population Normal (%),[11],98%
same,Population Pyknosed Nuclei (%),[11],6%
same,Population Tubulin-Different-Phenotype (%),[11],2%
same,Total Cell Count,[11],321
same,Population Apoptotic (%),[12],76%
same,Population Fragmented Nuclei (%),[12],12%
same,Population Healthy Nuclei (%),[12],79%
same,Population Membrane Permeable-Phenotype (%),[12],3%
same,Population Mitotic Cells (%),[12],23%
same,Population Pyknosed Nuclei (%),[12],8%
same,Total Cell Count,[12],210
CCCCC[C@H](O)/C=C/[C@H]1[C@H](O)CC(=O)[C@@H]1CCCCCCC(=O)O [ALPROSTADIL],Population Apoptotic (%),[1],100%
same,Population Fragmented Nuclei (%),[1],31%
same,Population Healthy Nuclei (%),[1],62%
same,Population Hoechst High Intensity Objects (%),[1],1%
same,Population Membrane Permeable-Phenotype (%),[1],4%
same,Population Mitochondria Different-Phenotype (%),[1],2%
same,Population Mitotic Cells (%),[1],0%
same,Population Normal (%),[1],98%
same,Population Pyknosed Nuclei (%),[1],6%
same,Population Tubulin-Different-Phenotype (%),[1],2%
same,Total Cell Count,[1],219
same,Population Apoptotic (%),[2],77%
same,Population Fragmented Nuclei (%),[2],11%
same,Population Healthy Nuclei (%),[2],81%
same,Population Hoechst High Intensity Objects (%),[2],0%
same,Population Membrane Permeable-Phenotype (%),[2],9%
same,Population Mitochondria Different-Phenotype (%),[2],5%
same,Population Mitotic Cells (%),[2],22%
same,Population Normal (%),[2],100%
same,Population Tubulin-Different-Phenotype (%),[2],6%
same,Total Cell Count,[2],132
same,Population Apoptotic (%),[3],71%
same,Population Fragmented Nuclei (%),[3],23%
same,Population Healthy Nuclei (%),[3],69%
same,Population Hoechst High Intensity Objects (%),[3],1%
same,Population Membrane Permeable-Phenotype (%),[3],1%
same,Population Mitochondria Different-Phenotype (%),[3],0%
same,Population Mitotic Cells (%),[3],28%
same,Population Normal (%),[3],98%
same,Population Pyknosed Nuclei (%),[3],6%
same,Population Tubulin-Different-Phenotype (%),[3],0%
same,Total Cell Count,[3],222
same,Population Apoptotic (%),[4],77%
same,Population Fragmented Nuclei (%),[4],15%
same,Population Healthy Nuclei (%),[4],75%
same,Population Hoechst High Intensity Objects (%),[4],2%
same,Population Membrane Permeable-Phenotype (%),[4],5%
same,Population Mitochondria Different-Phenotype (%),[4],3%
same,Population Mitotic Cells (%),[4],22%
same,Population Normal (%),[4],97%
same,Population Pyknosed Nuclei (%),[4],8%
same,Population Tubulin-Different-Phenotype (%),[4],5%
same,Total Cell Count,[4],104
same,Population Apoptotic (%),[5],91%
same,Population Fragmented Nuclei (%),[5],25%
same,Population Healthy Nuclei (%),[5],65%
same,Population Hoechst High Intensity Objects (%),[5],1%
same,Population Membrane Permeable-Phenotype (%),[5],5%
same,Population Mitochondria Different-Phenotype (%),[5],2%
same,Population Mitotic Cells (%),[5],8%
same,Population Normal (%),[5],98%
same,Population Pyknosed Nuclei (%),[5],9%
same,Population Tubulin-Different-Phenotype (%),[5],3%
same,Total Cell Count,[5],263
same,Population Apoptotic (%),[6],87%
same,Population Fragmented Nuclei (%),[6],14%
same,Population Healthy Nuclei (%),[6],75%
same,Population Hoechst High Intensity Objects (%),[6],0%
same,Population Membrane Permeable-Phenotype (%),[6],8%
same,Population Mitochondria Different-Phenotype (%),[6],4%
same,Population Mitotic Cells (%),[6],12%
same,Population Normal (%),[6],99%
same,Total Cell Count,[6],166
same,Population Apoptotic (%),[7],94%
same,Population Fragmented Nuclei (%),[7],19%
same,Population Healthy Nuclei (%),[7],74%
same,Population Hoechst High Intensity Objects (%),[7],1%
same,Population Membrane Permeable-Phenotype (%),[7],5%
same,Population Mitochondria Different-Phenotype (%),[7],0%
same,Population Mitotic Cells (%),[7],5%
same,Population Normal (%),[7],98%
same,Population Pyknosed Nuclei (%),[7],6%
same,Population Tubulin-Different-Phenotype (%),[7],3%
same,Total Cell Count,[7],271
same,Population Apoptotic (%),[8],100%
same,Population Fragmented Nuclei (%),[8],12%
same,Population Healthy Nuclei (%),[8],76%
same,Population Hoechst High Intensity Objects (%),[8],0%
same,Population Membrane Permeable-Phenotype (%),[8],4%
same,Population Mitochondria Different-Phenotype (%),[8],2%
same,Population Mitotic Cells (%),[8],0%
same,Population Normal (%),[8],99%
same,Population Pyknosed Nuclei (%),[8],10%
same,Population Tubulin-Different-Phenotype (%),[8],1%
same,Total Cell Count,[8],131
same,Population Apoptotic (%),[9],87%
same,Population Fragmented Nuclei (%),[9],22%
same,Population Healthy Nuclei (%),[9],68%
same,Population Hoechst High Intensity Objects (%),[9],2%
same,Population Membrane Permeable-Phenotype (%),[9],4%
same,Population Mitochondria Different-Phenotype (%),[9],2%
same,Population Mitotic Cells (%),[9],12%
same,Population Normal (%),[9],97%
same,Population Pyknosed Nuclei (%),[9],9%
same,Population Tubulin-Different-Phenotype (%),[9],2%
same,Total Cell Count,[9],367
same,Population Apoptotic (%),[10],95%
same,Population Fragmented Nuclei (%),[10],18%
same,Population Healthy Nuclei (%),[10],71%
same,Population Hoechst High Intensity Objects (%),[10],3%
same,Population Membrane Permeable-Phenotype (%),[10],6%
same,Population Mitochondria Different-Phenotype (%),[10],5%
same,Population Mitotic Cells (%),[10],4%
same,Population Normal (%),[10],96%
same,Population Tubulin-Different-Phenotype (%),[10],6%
same,Total Cell Count,[10],236
same,Population Apoptotic (%),[11],88%
same,Population Fragmented Nuclei (%),[11],13%
same,Population Healthy Nuclei (%),[11],76%
same,Population Hoechst High Intensity Objects (%),[11],0%
same,Population Membrane Permeable-Phenotype (%),[11],4%
same,Population Mitochondria Different-Phenotype (%),[11],0%
same,Population Mitotic Cells (%),[11],11%
same,Population Normal (%),[11],99%
same,Population Pyknosed Nuclei (%),[11],10%
same,Population Tubulin-Different-Phenotype (%),[11],3%
same,Total Cell Count,[11],362
same,Population Apoptotic (%),[12],100%
same,Population Fragmented Nuclei (%),[12],11%
same,Population Healthy Nuclei (%),[12],77%
same,Population Hoechst High Intensity Objects (%),[12],2%
same,Population Membrane Permeable-Phenotype (%),[12],6%
same,Population Mitochondria Different-Phenotype (%),[12],1%
same,Population Mitotic Cells (%),[12],0%
same,Population Normal (%),[12],97%
same,Population Tubulin-Different-Phenotype (%),[12],4%
same,Total Cell Count,[12],165
